Converted amounts (≈) assume the structure as drawn. The source made the active and inactive calls. The rule behind the calls is not given here.
Key:
[1] = test system: Staphylococcus aureus; test: Antibacterial activity against Staphylococcus aureus by disk diffusion method; format: functional
[2] = test system: Staphylococcus aureus; test: Antibacterial activity against methicillin-susceptible Staphylococcus aureus ATCC 25923 by broth microdilution method; format: functional
How it was run: (§1)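 MIC and MBC by broth microdilution following NCCLS recommendations; values given in µg/mL.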

[3] = test system: Bacillus subtilis; test: Antibacterial activity against Bacillus subtilis ATCC 6633 by broth microdilution method; format: functional; how it was run: as §1
[4] = test system: Micrococcus luteus; test: Antibacterial activity against Micrococcus luteus CMCC(B)28001 by broth microdilution method; format: functional; how it was run: as §1
[5] = test system: Escherichia coli; test: Antibacterial activity against Escherichia coli ATCC 25922 by broth microdilution method; format: functional; how it was run: as §1
[6] = test system: Staphylococcus aureus; test: Antibacterial activity against methicillin-resistant Staphylococcus aureus CMAH 0430 by broth microdilution method; format: functional; how it was run: as §1
[7] = test system: Staphylococcus aureus; test: Antibacterial activity against methicillin-resistant Staphylococcus aureus CMAH 0504 by broth microdilution method; format: functional; how it was run: as §1
[8] = test system: Staphylococcus aureus; test: Antibacterial activity against methicillin-resistant Staphylococcus aureus CMAH 0515 by broth microdilution method; format: functional; how it was run: as §1
[9] = test system: Pseudomonas aeruginosa; test: Antibacterial activity against Pseudomonas aeruginosa ATCC 27853 by broth microdilution method; format: functional; how it was run: as §1
[10] = test system: Staphylococcus aureus; test: Antibacterial activity against methicillin-resistant Staphylococcus aureus CMAH 0430 by disk diffusion method; format: functional
[11] = test system: Staphylococcus aureus; test: Antibacterial activity against methicillin-resistant Staphylococcus aureus CMAH 0504 at 30 ug/ml by disk diffusion method; format: functional; details: read-out: IZ
[12] = test system: Staphylococcus aureus; test: Antibacterial activity against methicillin-resistant Staphylococcus aureus CMAH 0515 by disk diffusion method; format: functional
[13] = Toxicity in human erythrocytes assessed as hemolytic activity at 2000 ug/ml after 1 hr; format: cell-based, Erythrocyte; details: read-out: Activity
How it was run: (§2)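 Human heparinised erythrocytes, PBS-washed, were used at about 1.0 × 10^9 cells/mL and mixed 1:1 with compound (1-2000 µg/mL) for 1 h at 37 °C. After centrifugation, supernatant OD540 was read. PBS set 0% lysis and 0.1% Triton X-100 set 100% lysis. Triplicates, confirmed in three independent experiments.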

[14] = Toxicity in human erythrocytes assessed as hemolytic activity at 1000 ug/ml after 1 hr; format: cell-based, Erythrocyte; details: read-out: Activity; how it was run: as §2
[15] = Toxicity in human erythrocytes assessed as hemolytic activity at 500 ug/ml after 1 hr; format: cell-based, Erythrocyte; details: read-out: Activity; how it was run: as §2
[16] = Toxicity in human erythrocytes assessed as hemolytic activity at 250 ug/ml after 1 hr; format: cell-based, Erythrocyte; details: read-out: Activity; how it was run: as §2
[17] = test system: Staphylococcus aureus; test: Antibacterial activity against methicillin-resistant Staphylococcus aureus CMAH 0504 at 10 ug/ml after 20 to 30 mins; format: functional, organism-based
How it was run: (§3)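 Time-kill assay. Mid-log cultures were diluted in Mueller–Hinton broth to a final inoculum of 3-5 × 10^5 cells/mL and incubated at 30 °C with 5, 10, 15 µg/mL (S. aureus ATCC 25923) or 2.5, 5, 10 µg/mL (MRSA CMAH 0504), alongside a drug-free growth control. Samples were washed, plated on MH agar and incubated 24 h at 30 °C for colony counts. Three independent experiments, each in triplicate.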

[18] = test system: Staphylococcus aureus; test: Antibacterial activity against methicillin-susceptible Staphylococcus aureus ATCC 25923 at 15 ug/ml after 40 mins; format: functional, organism-based; how it was run: as §3

C[C@H]1COc2c(N3CCN(C)CC3)c(F)cc3c(=O)c(C(=O)O)cn1c23.C[C@H]1COc2c(N3CCN(C)CC3)c(F)cc3c(=O)c(C(=O)O)cn1c23.O [LEVOFLOXACIN]
inhibition zone (IZ) [1]: 32 mm

CCC(=O)O[C@@H]1CC(=O)O[C@H](C)C/C=C/C=C/[C@H](O)[C@H](C)C[C@H](CC=O)[C@H](O[C@@H]2O[C@H](C)[C@@H](O[C@H]3C[C@@](C)(O)[C@@H](OC(=O)CC)[C@H](C)O3)[C@H](N(C)C)[C@H]2O)[C@H]1OC [MIDECAMYCIN]
inhibition zone (IZ) [1]: 27 mm

CC1(C)S[C@@H]2[C@H](NC(=O)[C@H](N)c3ccccc3)C(=O)N2[C@H]1C(=O)O [AMPICILLIN]
MBC [2]: 0.78 µg/mL (≈ 2.23 µM) | MIC [2]: 0.39 µg/mL (≈ 1.12 µM) | MBC [3]: 0.39 µg/mL (≈ 1.12 µM) | MIC [3]: 0.39 µg/mL (≈ 1.12 µM) | MBC [4]: 0.78 µg/mL (≈ 2.23 µM) | MIC [4]: 0.39 µg/mL (≈ 1.12 µM) | MBC [5]: 100 µg/mL (≈ 286 µM) | MIC [5]: 50 µg/mL (≈ 143 µM) | inhibition zone (IZ) [1]: 34 mm

C=CC1C[N+]2(CC(=O)c3ccc(Cl)cc3)CCC1CC2[C@H](O)c1ccnc2ccc(OC)cc12 (stereo partly specified)
Activity [2]: inactive | Activity [6]: inactive | Activity [7]: inactive | Activity [8]: inactive

C=CC1C[N+]2(CC(=O)c3ccc(Br)cc3)CCC1CC2[C@H](O)c1ccnc2ccc(OC)cc12.[Br-] (stereo partly specified)
MBC [2]: 6.25 µg/mL | MIC [2]: 3.13 µg/mL | MBC [6]: 6.25 µg/mL | MIC [6]: 3.13 µg/mL | MBC [7]: 12.5 µg/mL | MIC [7]: 6.25 µg/mL | MBC [8]: 6.25 µg/mL | MIC [8]: 3.13 µg/mL | MBC [3]: 6.25 µg/mL | MIC [3]: 3.13 µg/mL | MBC [4]: 6.25 µg/mL | MIC [4]: 6.25 µg/mL | MIC [5]: 100 µg/mL | MIC [9]: 100 µg/mL | inhibition zone (IZ) [1]: 24 mm | inhibition zone (IZ) [10]: 23 mm | zone of inhibition at 30 µg/mL [11]: 22 mm | inhibition zone (IZ) [12]: 22 mm | hemolysis at 1 h, 2000 ug/ml [13]: 25% | hemolysis at 1 h, 1000 ug/ml [14]: 7% | hemolysis at 1 h, 500 ug/ml [15]: 0% | hemolysis at 1 h, 250 ug/ml [16]: 0%

C=CC1C[N+]2(CC(=O)c3ccc(OC)cc3)CCC1CC2[C@H](O)c1ccnc2ccc(OC)cc12.[Br-] (stereo partly specified)
MBC [2]: 12.5 µg/mL | MIC [2]: 12.5 µg/mL | MBC [6]: 50 µg/mL | MIC [6]: 25 µg/mL | MBC [7]: 50 µg/mL | MIC [7]: 25 µg/mL | MBC [8]: 50 µg/mL | MIC [8]: 25 µg/mL | MBC [3]: 25 µg/mL | MIC [3]: 12.5 µg/mL | MBC [4]: 12.5 µg/mL | MIC [4]: 12.5 µg/mL | hemolysis at 1 h, 2000 ug/ml [13]: 0% | hemolysis at 1 h, 1000 ug/ml [14]: 0% | hemolysis at 1 h, 500 ug/ml [15]: 0% | hemolysis at 1 h, 250 ug/ml [16]: 0%

C=CC1C[N+]2(CC(=O)c3cccc4ccccc34)CCC1CC2[C@H](O)c1ccnc2ccc(OC)cc12.[Br-] (stereo partly specified)
MBC [2]: 3.13 µg/mL | MIC [2]: 1.56 µg/mL | MBC [6]: 1.56 µg/mL | MIC [6]: 0.39 µg/mL | MBC [7]: 1.56 µg/mL | MIC [7]: 0.78 µg/mL | MBC [8]: 1.56 µg/mL | MIC [8]: 0.39 µg/mL | MBC [3]: 6.25 µg/mL | MIC [3]: 3.13 µg/mL | MBC [4]: 3.13 µg/mL | MIC [4]: 3.13 µg/mL | MBC [5]: 100 µg/mL | MIC [5]: 50 µg/mL | MIC [9]: 100 µg/mL | Activity [17]: Active | Activity [18]: inactive | inhibition zone (IZ) [1]: 26 mm | inhibition zone (IZ) [10]: 26 mm | zone of inhibition at 30 µg/mL [11]: 23 mm | inhibition zone (IZ) [12]: 25 mm | hemolysis at 1 h, 2000 ug/ml [13]: 55% | hemolysis at 1 h, 1000 ug/ml [14]: 17% | hemolysis at 1 h, 500 ug/ml [15]: 9% | hemolysis at 1 h, 250 ug/ml [16]: 0%

C=C[C@H]1CN2CC[C@H]1C[C@H]2[C@H](O)c1ccnc2ccc(OC)cc12
Activity [2]: inactive | Activity [6]: inactive | Activity [7]: inactive | Activity [8]: inactive

C=CC1C[N+]2(CC(=O)c3ccc([N+](=O)[O-])cc3)CCC1CC2[C@H](O)c1ccnc2ccc(OC)cc12.[Br-] (stereo partly specified)
MBC [2]: 50 µg/mL | MIC [2]: 25 µg/mL | MBC [6]: 50 µg/mL | MIC [6]: 50 µg/mL | MBC [7]: 50 µg/mL | MIC [7]: 50 µg/mL | MBC [8]: 50 µg/mL | MIC [8]: 50 µg/mL | MBC [3]: 50 µg/mL | MIC [3]: 25 µg/mL | MBC [4]: 50 µg/mL | MIC [4]: 25 µg/mL | hemolysis at 1 h, 2000 ug/ml [13]: 0% | hemolysis at 1 h, 1000 ug/ml [14]: 0% | hemolysis at 1 h, 500 ug/ml [15]: 0% | hemolysis at 1 h, 250 ug/ml [16]: 0%

CN[C@H](CC(C)C)C(=O)N[C@H]1C(=O)N[C@@H](CC(N)=O)C(=O)N[C@H]2C(=O)N[C@H]3C(=O)N[C@H](C(=O)N[C@H](C(=O)O)c4cc(O)cc(O)c4-c4cc3ccc4O)[C@H](O)c3ccc(c(Cl)c3)Oc3cc2cc(c3O[C@@H]2O[C@H](CO)[C@@H](O)[C@H](O)[C@H]2O[C@H]2C[C@](C)(N)[C@H](O)[C@H](C)O2)Oc2ccc(cc2Cl)[C@H]1O [VANCOMYCIN]
inhibition zone (IZ) [1]: 23 mm | inhibition zone (IZ) [10]: 24 mm | zone of inhibition at 30 µg/mL [11]: 22 mm | inhibition zone (IZ) [12]: 24 mm

NC[C@H]1O[C@H](O[C@H]2[C@H](O)[C@@H](O[C@H]3O[C@H](CO)[C@@H](O)[C@H](N)[C@H]3O)[C@H](N)C[C@@H]2N)[C@H](O)[C@@H](O)[C@@H]1O [KANAMYCIN]
MBC [2]: 0.78 µg/mL (≈ 1.61 µM) | MIC [2]: 0.39 µg/mL (≈ 0.805 µM) | MBC [3]: 6.25 µg/mL (≈ 12.9 µM) | MIC [3]: 6.25 µg/mL (≈ 12.9 µM) | MBC [4]: 0.39 µg/mL (≈ 0.805 µM) | MIC [4]: 0.39 µg/mL (≈ 0.805 µM) | MBC [5]: 0.39 µg/mL (≈ 0.805 µM) | MIC [5]: 0.39 µg/mL (≈ 0.805 µM) | inhibition zone (IZ) [1]: 28 mm

O=C(N[C@H](CO)[C@H](O)c1ccc([N+](=O)[O-])cc1)C(Cl)Cl [CHLORAMPHENICOL]
inhibition zone (IZ) [1]: 32 mm | inhibition zone (IZ) [10]: 27 mm | zone of inhibition at 30 µg/mL [11]: 26 mm | inhibition zone (IZ) [12]: 27 mm

CN(C)[C@@H]1C(O)=C(C(N)=O)C(=O)[C@@]2(O)C(O)=C3C(=O)c4c(O)cccc4[C@@](C)(O)[C@H]3C[C@@H]12 [TETRACYCLINE]
inhibition zone (IZ) [1]: 14 mm | inhibition zone (IZ) [10]: 15 mm | zone of inhibition at 30 µg/mL [11]: 17 mm | inhibition zone (IZ) [12]: 17 mm

C=C[C@H]1C[N@@]2CC[C@H]1C[C@H]2[C@H](O)c1ccnc2ccc(OC)cc12 [QUININE]
hemolysis at 1 h, 2000 ug/ml [13]: 0% | hemolysis at 1 h, 1000 ug/ml [14]: 0% | hemolysis at 1 h, 500 ug/ml [15]: 0% | hemolysis at 1 h, 250 ug/ml [16]: 0%

Cc1nnc(SCC2=C(C(=O)O)N3C(=O)[C@@H](NC(=O)Cn4cnnn4)[C@H]3SC2)s1 [CEFAZOLIN]
inhibition zone (IZ) [1]: 30 mm | inhibition zone (IZ) [10]: 2 mm

C=CC1C[N+]2(CC(=O)c3ccccc3)CCC1CC2[C@H](O)c1ccnc2ccc(OC)cc12.[Br-] (stereo partly specified)
MBC [2]: 25 µg/mL | MIC [2]: 12.5 µg/mL | MBC [6]: 25 µg/mL | MIC [6]: 12.5 µg/mL | MBC [7]: 25 µg/mL | MIC [7]: 12.5 µg/mL | MBC [8]: 25 µg/mL | MIC [8]: 12.5 µg/mL | MBC [3]: 25 µg/mL | MIC [3]: 25 µg/mL | MBC [4]: 12.5 µg/mL | MIC [4]: 6.3 µg/mL | hemolysis at 1 h, 2000 ug/ml [13]: 5% | hemolysis at 1 h, 1000 ug/ml [14]: 0% | hemolysis at 1 h, 500 ug/ml [15]: 0% | hemolysis at 1 h, 250 ug/ml [16]: 0%

Source: ChEMBL document CHEMBL1149559, “Synthesis and evaluation of amphiphilic cationic quinine-derived for antibacterial activity against methicillin-resistant Staphylococcus aureus” (Bioorg Med Chem Lett, 2007)
